Data from ChEMBL document CHEMBL1143724, “4-Amino-5-vinyl-3(2H)-pyridazinones and analogues as potent antinociceptive agents: Synthesis, SARs, and preliminary studies on the mechanism of action” (Bioorg Med Chem, 2007).

Key:
[1] = target: Delta-type opioid receptor (Homo sapiens, UniProt P41143); assay: Binding affinity to delta opioid receptor
[2] = target: Mu-type opioid receptor (Homo sapiens, UniProt P35372); assay: Binding affinity to mu opioid receptor
[3] = target: Kappa-type opioid receptor (Homo sapiens, UniProt P41145); assay: Binding affinity to kappa opioid receptor
Sequence of Kappa-type opioid receptor (P41145 whole entry): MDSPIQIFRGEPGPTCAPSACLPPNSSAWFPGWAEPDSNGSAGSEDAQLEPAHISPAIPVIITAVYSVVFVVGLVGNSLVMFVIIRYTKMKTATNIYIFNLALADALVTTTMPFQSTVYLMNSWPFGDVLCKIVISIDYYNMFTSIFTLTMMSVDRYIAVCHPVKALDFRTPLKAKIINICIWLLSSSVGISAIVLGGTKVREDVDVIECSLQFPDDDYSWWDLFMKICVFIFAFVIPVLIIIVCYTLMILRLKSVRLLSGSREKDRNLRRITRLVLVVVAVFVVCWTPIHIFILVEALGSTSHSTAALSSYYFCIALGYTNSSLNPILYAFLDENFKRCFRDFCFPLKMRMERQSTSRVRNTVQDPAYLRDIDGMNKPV

[4] = tested on: Mus musculus; assay: Antinociceptive effect in sc dosed CD1 mouse; format: functional
In short: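 Acetic acid abdominal constriction test, with compounds given sc 30 min before acetic acid. Writhes counted over 10 min. A response was scored as protected if below 3 SD of the control mean. Six to 8 mice per dose, at least 18 per experiment.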

Sequence of Delta-type opioid receptor (P41143 whole entry): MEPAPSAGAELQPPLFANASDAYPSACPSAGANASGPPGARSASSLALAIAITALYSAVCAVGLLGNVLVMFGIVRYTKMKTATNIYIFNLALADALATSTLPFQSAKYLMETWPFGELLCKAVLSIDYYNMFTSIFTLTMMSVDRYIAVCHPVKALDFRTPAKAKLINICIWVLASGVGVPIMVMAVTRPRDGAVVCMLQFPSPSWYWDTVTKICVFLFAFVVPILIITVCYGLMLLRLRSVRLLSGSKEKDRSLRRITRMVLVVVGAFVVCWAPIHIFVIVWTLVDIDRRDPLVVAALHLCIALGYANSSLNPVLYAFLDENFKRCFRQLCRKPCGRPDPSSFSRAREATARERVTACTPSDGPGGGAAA
Sequence of Mu-type opioid receptor (P35372 whole entry): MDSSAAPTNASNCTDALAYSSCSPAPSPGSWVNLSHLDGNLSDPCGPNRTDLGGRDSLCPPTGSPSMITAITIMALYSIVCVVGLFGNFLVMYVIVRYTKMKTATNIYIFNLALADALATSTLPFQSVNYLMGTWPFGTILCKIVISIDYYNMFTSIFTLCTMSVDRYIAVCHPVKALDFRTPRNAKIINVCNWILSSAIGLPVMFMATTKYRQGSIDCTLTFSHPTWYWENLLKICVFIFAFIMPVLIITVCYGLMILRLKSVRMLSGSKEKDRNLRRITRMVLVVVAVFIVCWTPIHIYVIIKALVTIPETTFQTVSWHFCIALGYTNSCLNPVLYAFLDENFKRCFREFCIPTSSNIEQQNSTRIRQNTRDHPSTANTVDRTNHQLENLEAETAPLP

Structure (SMILES)	Ki [1] [µM]	Ki [2] [µM]	Ki [3] [µM]	ED50 [4] [mg/kg]
C=Cc1c(-c2ccccc2)nn(CCCC)c(=O)c1N	> 10	> 10	> 10	–
C=Cc1c(-c2ccccc2)nn(C)c(=O)c1NCCc1ccccc1	–	–	–	89.4
